Test results: ChEMBL document CHEMBL5042480, “3CL Protease Inhibitors with an Electrophilic Arylketone Moiety as Anti-SARS-CoV-2 Agents” (J Med Chem, 2022)
Activity calls are given as the source filed them. The calls are words filed in the database; no cut-off is given here.

What was measured:
[1] = AUC (0 to 7 hrs) in overnight-fasted Wistar rat at 0.5 mg/kg, po measured upto 7 hrs by quadrupole mass spectrometry coupled UFLC analysis; type: ADME, organism-based; set-up: route oral, dose 0.5 mg/kg, time <=7; settings: in vivo
Method in brief: (§1)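 Male Wistar rats, conscious and unrestrained, were given the compound in saline at 4 mL/kg, either as an i.v. bolus via the left jugular vein or by oral gavage. Heparinized blood was drawn from a cannula at set times up to 7 h and the plasma analysed by LC-MS/MS. AUC0–7 and AUC0–∞ came from noncompartmental trapezoidal analysis; mean ± SD, n = 5.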

[2] = AUC (0 to 7 hrs) in overnight-fasted Wistar rat at 0.1 mg/kg, iv measured upto 7 hrs by quadrupole mass spectrometry coupled UFLC analysis; type: ADME, organism-based; set-up: route intravenous, dose 0.1 mg/kg, time <=7; settings: in vivo; method in brief: as §1
Cytochrome P450 2D6 = Cytochrome P450 2D6 (Homo sapiens, UniProt P10635); experiment: Inhibition of CYP2D6 in human liver microsome at 10 uM; type: toxicity; settings: microsomes
Method in brief: (§2)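 Human liver microsomes (0.1 mg protein/mL) were mixed with compound at 10 μM and probe substrates in phosphate buffer pH 7.4: tacrine (CYP1A2), paclitaxel (2C8), tolbutamide (2C9), dextromethorphan (2D6) and midazolam (3A4). Reactions were started with an NADPH-generating system, run 10 min at 37 °C and stopped with acetonitrile. Metabolites were measured by LC/MS/MS and activity expressed as % remaining versus the no-inhibitor control.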

[3] = Drug metabolism in rat hepatocytes assessed as amide hydrolysis mediated HC-6 metabolite formation at 10 uM incubated upto 2 hrs by LC/UV/MS analysis; type: ADME, cell-based, Hepatocyte
Method in brief: (§3)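 Hepatocytes were suspended at 6 × 10^5 viable cells/mL in KHB buffer and given compound at 10 μM. Incubation was 0 and 2 h at 37 °C under 5% CO2, stopped with acetonitrile. After centrifugation, supernatant metabolites were analysed by LC/UV/MS.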

[4] = Apparent total clearance in overnight-fasted Wistar rat at 0.5 mg/kg, po measured upto 7 hrs by quadrupole mass spectrometry coupled UFLC analysis; type: ADME, organism-based; settings: in vivo, read-out: CLt/F (converted)
Method in brief: (§4)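 Conscious, freely moving male Wistar rats received compound in saline at 4 mL/kg, either i.v. via jugular vein at 0.1 mg/kg or by oral gavage at 0.5 mg/kg. Cannula blood was sampled up to 7 h and plasma measured by LC-MS/MS. Analysis was noncompartmental (trapezoidal AUC); Cmax and tmax were taken as observed, and t1/2 from log-linear terminal regression over at least 3 points. Mean ± SD, n = 5.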

[5] = biological target: Voltage-gated inwardly rectifying potassium channel KCNH2 (Homo sapiens, UniProt Q12809); experiment: Inhibition of hERG expressed in CHO cells at > 100 uM by whole-cell patch-clamp voltage-clamp method; type: toxicity, cell-based
Method in brief: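 hERG tail current was recorded by automated whole-cell patch clamp in CHO cells stably expressing hERG at room temperature. The pulse was +40 mV for 500 ms, then a ramp to −80 mV, repeated every 5 s. Compound was applied cumulatively at 5 min intervals. Verapamil served as positive control and DMSO as vehicle.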

SARS-CoV-2 [6] = experiment: Antiviral activity against SARS coronavirus 2 infected in African green monkey Vero cells assessed as reduction in total viral RNA upto 25 uM measured after 24 hrs post-infection by qRT-PCR analysis; type: functional, organism-based; settings: Severe acute respiratory syndrome coronavirus 2, dose microM <=25, time 24.0 hrs
Method in brief: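 Total viral RNA in treated, SARS-CoV-2-infected Vero cells was quantified by qPCR. Values are mean ± SEM of three independent experiments.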

SARS-CoV-2 [7] = experiment: Antiviral activity against SARS coronavirus 2 infected in African green monkey Vero cells assessed as blockade of viral proliferation at 25 uM incubated for 48 hrs by cytopathic effect assay; type: functional, organism-based; settings: Severe acute respiratory syndrome coronavirus 2
[8] = Tmax in overnight-fasted Wistar rat at 0.5 mg/kg, po measured upto 7 hrs by quadrupole mass spectrometry coupled UFLC analysis; type: ADME, organism-based; settings: in vivo; method in brief: as §4
[9] = AUC (0 to infinity) in overnight-fasted Wistar rat at 0.5 mg/kg, po measured upto 7 hrs by quadrupole mass spectrometry coupled UFLC analysis; type: ADME, organism-based; set-up: route oral, dose 0.5 mg/kg, time <=7; settings: in vivo; method in brief: as §1
Cytochrome P450 1A2 = biological target: T1, Cytochrome P450 1A2 (Homo sapiens, UniProt P05177); experiment: Inhibition of CYP1A2 in human liver microsome at 10 uM; type: toxicity; settings: microsomes; method in brief: as §2
T1 sequence (P05177 whole entry): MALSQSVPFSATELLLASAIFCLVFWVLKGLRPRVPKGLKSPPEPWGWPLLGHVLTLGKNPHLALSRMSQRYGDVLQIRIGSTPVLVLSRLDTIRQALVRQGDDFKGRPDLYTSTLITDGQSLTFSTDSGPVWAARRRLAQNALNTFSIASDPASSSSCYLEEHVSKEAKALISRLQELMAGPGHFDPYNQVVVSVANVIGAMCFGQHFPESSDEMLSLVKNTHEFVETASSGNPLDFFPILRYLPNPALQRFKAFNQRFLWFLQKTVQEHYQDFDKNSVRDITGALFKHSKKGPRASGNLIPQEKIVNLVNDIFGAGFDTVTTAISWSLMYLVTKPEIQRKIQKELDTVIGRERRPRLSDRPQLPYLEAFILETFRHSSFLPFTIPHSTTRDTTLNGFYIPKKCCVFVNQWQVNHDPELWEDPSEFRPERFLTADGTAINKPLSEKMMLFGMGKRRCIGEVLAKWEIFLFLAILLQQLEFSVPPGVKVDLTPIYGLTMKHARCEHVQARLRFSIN

[10] = Drug metabolism in human hepatocytes assessed as amide hydrolysis mediated HC-5 metabolite formation at 10 uM incubated upto 2 hrs by LC/UV/MS analysis; type: ADME, cell-based, Hepatocyte; method in brief: as §3
[11] = Drug metabolism in human hepatocytes assessed as amide hydrolysis mediated HC-7 metabolite formation at 10 uM incubated upto 2 hrs by LC/UV/MS analysis; type: ADME, cell-based, Hepatocyte; method in brief: as §3
[12] = Inhibition of recombinant C-terminal His-tagged SARS coronavirus 1 3CL protease using Boc-Abu-Tle-Leu-Gln-AMC as substrate incubated for 5 mins by Cheng-Prusoff equation analysis; set-up: species or system Severe acute respiratory syndrome-related coronavirus
TK6 = experiment: Mutagenicity against human TK6 cells assessed as induction of micronuclei formation by Micro-flow assay; type: toxicity, cell-based
Method in brief: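 Human TK6 lymphoblastoid cells were treated either 3 h with 1% S9 followed by 21 h recovery, or continuously for 24 h without S9, at 37 °C under 5% CO2. Relative population doubling was used for cytotoxicity. Positive controls were cyclophosphamide and mitomycin C.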

[13] = Oral bioavailability in overnight-fasted Wistar rat at 0.5 mg/kg and measured upto 7 hrs by quadrupole mass spectrometry coupled UFLC analysis; type: ADME, organism-based; settings: in vivo; method in brief: as §4
[14] = Protein binding in rat plasma incubated for 6 hrs by quadrupole mass spectrometry coupled UFLC analysis; type: ADME, cell-free; settings: read-out: PPB
[15] = Half life in overnight-fasted Wistar rat at 0.5 mg/kg, po measured upto 7 hrs by quadrupole mass spectrometry coupled UFLC analysis; type: ADME, organism-based; settings: in vivo; method in brief: as §4
Cytochrome P450 2C9 = Cytochrome P450 2C9 (Homo sapiens, UniProt P11712); experiment: Inhibition of CYP2C9 in human liver microsome at 10 uM; type: toxicity; settings: microsomes; method in brief: as §2
Chain of Cytochrome P450 2C9 (P11712 whole entry): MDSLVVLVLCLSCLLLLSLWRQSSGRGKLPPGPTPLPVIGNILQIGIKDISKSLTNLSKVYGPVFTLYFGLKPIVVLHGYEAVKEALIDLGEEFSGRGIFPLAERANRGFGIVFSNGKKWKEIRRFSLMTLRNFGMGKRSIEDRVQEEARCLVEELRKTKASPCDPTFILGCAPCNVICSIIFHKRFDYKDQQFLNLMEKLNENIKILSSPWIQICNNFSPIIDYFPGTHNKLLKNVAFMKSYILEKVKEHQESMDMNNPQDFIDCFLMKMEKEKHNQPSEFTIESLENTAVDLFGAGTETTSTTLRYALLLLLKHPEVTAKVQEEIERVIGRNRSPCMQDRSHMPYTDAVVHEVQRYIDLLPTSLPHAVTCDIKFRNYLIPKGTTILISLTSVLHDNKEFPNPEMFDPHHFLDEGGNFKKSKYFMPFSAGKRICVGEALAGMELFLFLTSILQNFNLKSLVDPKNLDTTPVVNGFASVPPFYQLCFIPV

Chain of Cytochrome P450 2D6 (P10635 whole entry): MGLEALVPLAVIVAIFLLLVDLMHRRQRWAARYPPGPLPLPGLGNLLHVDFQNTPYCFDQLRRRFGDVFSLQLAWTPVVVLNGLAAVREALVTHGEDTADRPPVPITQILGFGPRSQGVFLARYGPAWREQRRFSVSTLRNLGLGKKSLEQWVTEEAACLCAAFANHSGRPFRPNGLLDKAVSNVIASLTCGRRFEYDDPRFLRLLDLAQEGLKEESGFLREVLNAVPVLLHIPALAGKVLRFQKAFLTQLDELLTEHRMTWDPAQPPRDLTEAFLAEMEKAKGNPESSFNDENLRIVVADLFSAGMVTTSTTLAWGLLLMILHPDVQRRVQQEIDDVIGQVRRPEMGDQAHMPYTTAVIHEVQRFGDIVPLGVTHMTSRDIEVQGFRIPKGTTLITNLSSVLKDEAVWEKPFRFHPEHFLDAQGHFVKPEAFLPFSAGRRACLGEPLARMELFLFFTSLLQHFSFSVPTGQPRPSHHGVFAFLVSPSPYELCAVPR
Chain of Voltage-gated inwardly rectifying potassium channel KCNH2 (Q12809 whole entry): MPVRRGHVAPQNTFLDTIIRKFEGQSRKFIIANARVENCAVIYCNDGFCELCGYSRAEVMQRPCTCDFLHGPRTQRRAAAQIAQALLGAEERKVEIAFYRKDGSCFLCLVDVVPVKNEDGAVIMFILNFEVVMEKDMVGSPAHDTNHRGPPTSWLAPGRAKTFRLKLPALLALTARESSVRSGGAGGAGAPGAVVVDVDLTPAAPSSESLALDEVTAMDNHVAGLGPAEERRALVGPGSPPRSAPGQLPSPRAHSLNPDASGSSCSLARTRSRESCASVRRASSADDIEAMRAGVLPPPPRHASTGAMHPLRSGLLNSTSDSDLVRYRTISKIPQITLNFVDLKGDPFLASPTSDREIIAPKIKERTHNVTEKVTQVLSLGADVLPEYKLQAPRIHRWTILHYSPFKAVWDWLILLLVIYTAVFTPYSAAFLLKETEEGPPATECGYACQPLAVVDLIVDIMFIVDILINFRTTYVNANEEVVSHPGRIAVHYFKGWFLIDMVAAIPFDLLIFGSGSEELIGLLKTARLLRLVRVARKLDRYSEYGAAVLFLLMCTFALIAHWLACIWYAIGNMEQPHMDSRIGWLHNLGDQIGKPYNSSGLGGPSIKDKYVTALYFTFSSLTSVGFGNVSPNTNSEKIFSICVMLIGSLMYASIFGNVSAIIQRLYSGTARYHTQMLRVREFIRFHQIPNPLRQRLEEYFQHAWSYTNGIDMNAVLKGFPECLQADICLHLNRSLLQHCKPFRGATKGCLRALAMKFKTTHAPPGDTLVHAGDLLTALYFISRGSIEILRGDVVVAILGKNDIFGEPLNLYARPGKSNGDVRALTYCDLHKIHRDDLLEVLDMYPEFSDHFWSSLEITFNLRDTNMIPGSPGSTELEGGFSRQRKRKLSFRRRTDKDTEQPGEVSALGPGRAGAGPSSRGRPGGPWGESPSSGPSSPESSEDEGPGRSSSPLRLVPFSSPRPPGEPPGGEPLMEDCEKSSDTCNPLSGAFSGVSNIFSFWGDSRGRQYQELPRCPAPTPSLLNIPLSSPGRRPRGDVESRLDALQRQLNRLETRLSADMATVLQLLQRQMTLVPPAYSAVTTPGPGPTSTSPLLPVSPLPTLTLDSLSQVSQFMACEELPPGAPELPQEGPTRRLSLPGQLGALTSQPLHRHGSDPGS

COc1cccc2[nH]c(C(=O)N[C@@H](CC(C)C)C(=O)N[C@@H](C[C@@H]3CCNC3=O)C(=O)c3nc4ccccc4s3)cc12
AUC(0-t) [1]: 1.59 ng·h/mL
AUC(0-t) [2]: 19.3 ng·h/mL
inhibition (INH) (Cytochrome P450 2D6): Active
Drug metabolism [3]: Metabolite_Detected
CL/F [4]: 2650 mL/min/kg
inhibition (INH) [5]: Not Active
Activity (SARS-CoV-2 [6]): Active
Activity (SARS-CoV-2 [7]): Active
Tmax [8]: 0.35 h
AUC(0-inf) [9]: 3.49 ng·h/mL
inhibition (INH) (Cytochrome P450 1A2): Active
Drug metabolism [10]: Metabolite_Detected
Drug metabolism [11]: Metabolite_Detected
Ki [12]: 6.3 nM
Activity (TK6): Non-Toxic
bioavailability [13]: 3.55%
fraction unbound at 6 h [14]: 0.01
half-life [15]: 9.64 h
inhibition (INH) (Cytochrome P450 2C9): Not Active
